From ChEMBL document CHEMBL2424619, “Small-molecule ligands of methyl-lysine binding proteins: optimization of selectivity for L3MBTL3” (J Med Chem, 2013)

Tests used:
PHD finger protein 23 = PHD finger protein 23 (Homo sapiens, UniProt Q9BUL5); test: Inhibition of PHF23 (unknown origin) after 30 mins by AlphaScreen assay
In short: (§1)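 AlphaScreen competition with histone peptide. Compounds in 3-fold, 10-point dilutions, top 10 or 30 μM; buffer 20 mM Tris pH 8.0, 25 mM NaCl, 2 mM DTT, 0.05% Tween-20. Protein-peptide mix 30 min RT, then streptavidin donor plus nickel-chelate acceptor beads (GST acceptor beads for GST-tagged PHF23, JARID1A) 30 min RT dark. Protein-free His6-biotin peptide counterscreen.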

[1] = target: T1, Scm-like with four MBT domains protein 1 (Homo sapiens, UniProt Q9UHJ3); test: Inhibition of SFMBT1 (unknown origin) after 30 mins by AlphaScreen assay
T1 sequence (Q9UHJ3 whole entry): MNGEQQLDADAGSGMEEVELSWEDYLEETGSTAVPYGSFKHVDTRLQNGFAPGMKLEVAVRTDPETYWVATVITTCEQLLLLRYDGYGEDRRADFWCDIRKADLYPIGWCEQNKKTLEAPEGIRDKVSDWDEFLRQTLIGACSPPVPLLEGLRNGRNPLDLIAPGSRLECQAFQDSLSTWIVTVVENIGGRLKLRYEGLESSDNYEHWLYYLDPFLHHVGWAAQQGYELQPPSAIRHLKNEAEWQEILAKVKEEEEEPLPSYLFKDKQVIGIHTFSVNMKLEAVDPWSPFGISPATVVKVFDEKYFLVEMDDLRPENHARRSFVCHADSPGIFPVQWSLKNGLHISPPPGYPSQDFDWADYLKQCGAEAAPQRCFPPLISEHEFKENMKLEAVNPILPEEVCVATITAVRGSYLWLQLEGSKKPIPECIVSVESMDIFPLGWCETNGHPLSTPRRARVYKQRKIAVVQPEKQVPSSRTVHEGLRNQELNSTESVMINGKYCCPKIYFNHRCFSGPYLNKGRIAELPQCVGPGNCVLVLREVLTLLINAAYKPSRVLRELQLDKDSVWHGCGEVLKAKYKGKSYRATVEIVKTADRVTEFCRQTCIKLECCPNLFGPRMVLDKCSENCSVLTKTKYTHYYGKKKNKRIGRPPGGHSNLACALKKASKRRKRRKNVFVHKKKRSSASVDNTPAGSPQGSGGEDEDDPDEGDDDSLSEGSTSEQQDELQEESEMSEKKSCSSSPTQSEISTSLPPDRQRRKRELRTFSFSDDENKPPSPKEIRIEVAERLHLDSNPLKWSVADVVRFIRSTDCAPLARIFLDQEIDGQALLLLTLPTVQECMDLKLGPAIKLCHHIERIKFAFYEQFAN
In short: as §1, with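 “dark. […]” for “dark.”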

[2] = target: T2, E3 ubiquitin-protein ligase UHRF1 (Homo sapiens, UniProt Q96T88); test: Inhibition of UHRF1 (unknown origin) after 30 mins by AlphaScreen assay
T2 sequence (Q96T88 whole entry): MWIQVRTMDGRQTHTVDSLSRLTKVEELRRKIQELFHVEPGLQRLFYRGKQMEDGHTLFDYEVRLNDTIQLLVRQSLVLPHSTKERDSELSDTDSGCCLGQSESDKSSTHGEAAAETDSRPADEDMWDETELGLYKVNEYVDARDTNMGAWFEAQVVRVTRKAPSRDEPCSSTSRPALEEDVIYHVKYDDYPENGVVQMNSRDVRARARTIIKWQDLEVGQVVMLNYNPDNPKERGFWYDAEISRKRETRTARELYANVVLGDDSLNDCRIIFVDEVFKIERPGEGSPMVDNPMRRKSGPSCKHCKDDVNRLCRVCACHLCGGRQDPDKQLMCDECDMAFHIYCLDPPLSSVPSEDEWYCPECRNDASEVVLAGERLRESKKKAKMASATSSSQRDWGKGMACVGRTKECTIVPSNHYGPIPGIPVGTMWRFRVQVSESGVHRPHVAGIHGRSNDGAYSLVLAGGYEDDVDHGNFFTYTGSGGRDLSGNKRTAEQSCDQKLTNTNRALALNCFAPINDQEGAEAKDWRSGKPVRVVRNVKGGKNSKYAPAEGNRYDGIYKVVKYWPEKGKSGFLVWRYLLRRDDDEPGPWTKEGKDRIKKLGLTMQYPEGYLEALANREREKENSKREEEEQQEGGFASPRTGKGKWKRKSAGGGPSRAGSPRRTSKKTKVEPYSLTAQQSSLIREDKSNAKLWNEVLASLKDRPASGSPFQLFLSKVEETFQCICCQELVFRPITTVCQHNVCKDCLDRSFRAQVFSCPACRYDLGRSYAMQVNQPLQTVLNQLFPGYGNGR
In short: as §1, with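 “dark. […]” for “dark.”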

[3] = target: T3, Lethal(3)malignant brain tumor-like protein 3 (Homo sapiens, UniProt Q96JM7); test: Inhibition of L3MBTL3 (unknown origin) after 30 mins by AlphaScreen assay; in short: as §1
T3 sequence (Q96JM7 whole entry): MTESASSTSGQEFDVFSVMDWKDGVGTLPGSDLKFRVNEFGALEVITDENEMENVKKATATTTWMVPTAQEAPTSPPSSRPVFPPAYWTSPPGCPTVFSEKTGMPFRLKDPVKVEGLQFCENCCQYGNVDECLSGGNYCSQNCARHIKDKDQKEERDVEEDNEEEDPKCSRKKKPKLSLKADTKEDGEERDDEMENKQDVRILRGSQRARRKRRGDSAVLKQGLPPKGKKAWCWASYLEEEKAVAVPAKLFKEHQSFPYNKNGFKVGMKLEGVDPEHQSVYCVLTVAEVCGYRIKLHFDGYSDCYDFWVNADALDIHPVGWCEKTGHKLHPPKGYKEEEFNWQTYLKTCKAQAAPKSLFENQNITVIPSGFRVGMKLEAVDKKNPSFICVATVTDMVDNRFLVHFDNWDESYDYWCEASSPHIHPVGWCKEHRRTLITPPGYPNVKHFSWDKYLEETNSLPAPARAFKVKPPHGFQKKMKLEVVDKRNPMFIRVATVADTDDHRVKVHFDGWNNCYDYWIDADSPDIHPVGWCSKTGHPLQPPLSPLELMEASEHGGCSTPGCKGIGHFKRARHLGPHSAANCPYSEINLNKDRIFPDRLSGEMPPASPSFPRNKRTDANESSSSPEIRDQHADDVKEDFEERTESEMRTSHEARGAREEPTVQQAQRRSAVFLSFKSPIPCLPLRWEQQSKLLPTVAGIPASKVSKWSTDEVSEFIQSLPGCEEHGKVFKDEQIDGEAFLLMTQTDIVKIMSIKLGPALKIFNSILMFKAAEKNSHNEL

[4] = target: T3, Lethal(3)malignant brain tumor-like protein 3; test: Inhibition of L3MBTL3 (unknown origin) using H4K20me2 as substrate after 30 mins by LNCE-TR-FRET assay

Chain of PHD finger protein 23 (Q9BUL5 whole entry): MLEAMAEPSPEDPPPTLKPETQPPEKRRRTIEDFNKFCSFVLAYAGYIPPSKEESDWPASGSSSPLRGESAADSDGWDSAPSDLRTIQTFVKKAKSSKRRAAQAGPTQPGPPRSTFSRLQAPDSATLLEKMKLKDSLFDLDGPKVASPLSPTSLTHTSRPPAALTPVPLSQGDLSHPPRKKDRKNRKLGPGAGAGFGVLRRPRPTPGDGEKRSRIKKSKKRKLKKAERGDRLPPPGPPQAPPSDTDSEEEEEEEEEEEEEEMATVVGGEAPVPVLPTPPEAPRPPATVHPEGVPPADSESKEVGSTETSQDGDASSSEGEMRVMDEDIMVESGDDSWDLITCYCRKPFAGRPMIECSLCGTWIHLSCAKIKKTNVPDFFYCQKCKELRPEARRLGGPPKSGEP

CCN1Cc2ccc(NC(=O)c3ccc(C(=O)N4CCC(C5CCCN5)CC4)cc3)cc2C1 (stereo not drawn)
IC50 (PHD finger protein 23): > 10 µM | IC50 [1]: > 10 µM | IC50 [2]: > 10 µM

CCN1Cc2ccc(NC(=O)c3ccc(C(=O)N4CCC(N5CCCC5)CC4)cc3)cc2C1
IC50 (PHD finger protein 23): > 10 µM | IC50 [3]: 0.37 µM | IC50 [4]: 0.35 µM | IC50 [1]: > 10 µM | IC50 [2]: > 10 µM

O=C(NCCCN1CCCC1)c1ccc(C(=O)N2CCC(N3CCCC3)CC2)cc1
IC50 (PHD finger protein 23): > 10 µM | IC50 [3]: 0.68 µM | IC50 [4]: 0.34 µM | IC50 [1]: > 10 µM | IC50 [2]: > 10 µM

O=C(c1ccc(C(=O)N2CCC(N3CCCC3)C2)cc1)N1CCC(N2CCCC2)CC1 (stereo not drawn)
IC50 (PHD finger protein 23): > 10 µM | IC50 [3]: 0.25 µM | IC50 [4]: 0.22 µM | IC50 [1]: > 10 µM | IC50 [2]: > 10 µM

O=C(c1ccc(C(=O)N2CCC3(CCNC3)C2)cc1)N1CCC(N2CCCC2)CC1 (stereo not drawn)
IC50 (PHD finger protein 23): > 10 µM | IC50 [3]: 1.8 µM | IC50 [4]: 2.2 µM | IC50 [1]: > 10 µM | IC50 [2]: > 10 µM

O=C(c1ccc(C(=O)N2CC3CCC(C2)C3N2CCCC2)cc1)N1CCC(N2CCCC2)CC1 (stereo not drawn)
IC50 (PHD finger protein 23): > 10 µM | IC50 [3]: 0.16 µM | IC50 [4]: 0.092 µM | IC50 [1]: > 10 µM | IC50 [2]: > 10 µM

O=C(c1ccc(C(=O)N2CCC(N3CCCC3)CC2)c([N+](=O)[O-])c1)N1CCC(N2CCCC2)CC1
IC50 (PHD finger protein 23): > 10 µM | IC50 [3]: 0.16 µM | IC50 [4]: 0.088 µM | IC50 [1]: > 10 µM | IC50 [2]: > 10 µM

O=C(c1ccc(C(=O)N2CCC(N3CCCC3)CC2)cc1)N1CCC(N2CCCCCC2)CC1
IC50 (PHD finger protein 23): > 10 µM | IC50 [3]: 0.27 µM | IC50 [4]: 0.21 µM | IC50 [1]: > 10 µM | IC50 [2]: > 10 µM

CN1CCC(N2CCN(C(=O)c3ccc(C(=O)N4CCC(N5CCCC5)CC4)cc3)CC2)CC1
IC50 (PHD finger protein 23): > 10 µM | IC50 [3]: 0.83 µM | IC50 [4]: 0.77 µM | IC50 [1]: > 10 µM | IC50 [2]: > 10 µM

O=C(c1ccc(C(=O)N2CCC(N3CCCC3)CC2)c(Cc2ccccc2)c1)N1CCC(N2CCCC2)CC1
IC50 (PHD finger protein 23): > 10 µM | IC50 [3]: 0.048 µM | IC50 [4]: 0.051 µM | IC50 [1]: > 10 µM | IC50 [2]: > 10 µM

CN(C)C1CCN(C(=O)c2ccc(C(=O)N3CCC(N(C)C)CC3)cc2)CC1
IC50 (PHD finger protein 23): > 10 µM | IC50 [3]: > 10 µM | IC50 [4]: 8 µM | IC50 [1]: > 10 µM | IC50 [2]: > 10 µM

O=C(c1ccc(CN2CCC(N3CCCC3)CC2)cc1)N1CCC(N2CCCC2)CC1
IC50 (PHD finger protein 23): > 10 µM | IC50 [3]: 0.14 µM | IC50 [4]: 0.13 µM | IC50 [1]: > 10 µM | IC50 [2]: > 10 µM

CN1CCN2CC(NC(=O)c3ccc(C(=O)N4CCC(N5CCCC5)CC4)cc3)CC2C1 (stereo not drawn)
IC50 (PHD finger protein 23): > 10 µM | IC50 [3]: 4.6 µM | IC50 [4]: 4.5 µM | IC50 [1]: > 10 µM | IC50 [2]: > 10 µM
